Measured values: ChEMBL document CHEMBL1649571, “In vitro activity of TR-700, the active ingredient of the antibacterial prodrug TR-701, a novel oxazolidinone antibacterial agent” (2009)

Tests used:
Type in all cases: functional
Bacteroides fragilis = assay: Antibacterial activity against Bacteroides fragilis by CLSI M11-A7 agar dilution method
Outline: (§1)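 Recent (2005 to 2008) clinical isolates. Anaerobes grown 48 h in an anaerobic glove box, with inoculum suspensions made in prereduced broth inside the box. A Steers replicator stamped the inoculum onto drug-supplemented agar. After absorption, plates were incubated 48 h at 37°C, then removed from the box and the MIC read. QC strains were run against the CLSI ranges.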

Phocaeicola vulgatus = assay: Antibacterial activity against Bacteroides vulgatus by CLSI M11-A7 agar dilution method; outline: as §1
[1] = system: Bacteroides thetaiotaomicron; assay: Antibacterial activity against Bacteroides thetaiotaomicron by CLSI M11-A7 agar dilution method; outline: as §1
Bacteroides ovatus = assay: Antibacterial activity against Bacteroides ovatus by CLSI M11-A7 agar dilution method; outline: as §1
Clostridium perfringens = assay: Antibacterial activity against Clostridium perfringens by CLSI M11-A7 agar dilution method
Outline: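 Reference agar dilution MIC on recent (2005–2008) clinical isolates. Cultures grown 48 h in an anaerobic glove box; inoculum suspended in prereduced broth inside the box and stamped by Steers replicator onto drug-supplemented agar. Plates incubated 48 h at 37°C before MIC reading. QC strains run alongside, required to fall within CLSI ranges.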

[2] = system: Peptostreptococcus anaerobius; assay: Antibacterial activity against Peptostreptococcus anaerobius by CLSI M11-A7 agar dilution method; outline: as §1
Parvimonas micra = assay: Antibacterial activity against Peptostreptococcus micros by CLSI M11-A7 agar dilution method; outline: as §1
[3] = system: Porphyromonas asaccharolytica; assay: Antibacterial activity against Porphyromonas asaccharolytica by CLSI M11-A7 agar dilution method; outline: as §1
Prevotella sp. = assay: Antibacterial activity against Prevotella sp. by CLSI M11-A7 agar dilution method; outline: as §1
Enterococcus faecalis [4] = assay: Antibacterial activity against vancomycin-susceptible Enterococcus faecalis by CLSI M7-A7 broth microdilution method
Outline: (§2)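 Reference broth microdilution MIC under aerobic conditions on recent (2005–2008) clinical isolates from U.S. and non-U.S. sites. QC strains run alongside, required to fall within published CLSI ranges.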

Enterococcus faecalis [5] = assay: Antibacterial activity against vancomycin-resistant Enterococcus faecalis by CLSI M7-A7 broth microdilution method; outline: as §2
Enterococcus faecium [6] = assay: Antibacterial activity against vancomycin-susceptible Enterococcus faecium by CLSI M7-A7 broth microdilution method; outline: as §2
Enterococcus faecium [7] = assay: Antibacterial activity against vancomycin-resistant Enterococcus faecium by CLSI M7-A7 broth microdilution method; outline: as §2
Streptococcus pneumoniae [8] = assay: Antibacterial activity against penicillin-susceptible Streptococcus pneumoniae by CLSI M7-A7 broth microdilution method; outline: as §2
Streptococcus pneumoniae [9] = assay: Antibacterial activity against penicillin-intermediate Streptococcus pneumoniae by CLSI M7-A7 broth microdilution method; outline: as §2
Streptococcus pneumoniae [10] = assay: Antibacterial activity against penicillin-resistant Streptococcus pneumoniae by CLSI M7-A7 broth microdilution method; outline: as §2
Streptococcus pyogenes = assay: Antibacterial activity against Streptococcus pyogenes by CLSI M7-A7 broth microdilution broth microdilution method; outline: as §2
Streptococcus agalactiae = assay: Antibacterial activity against Streptococcus agalactiae by CLSI M7-A7 broth microdilution method; outline: as §2
Haemophilus influenzae = assay: Antibacterial activity against Haemophilus influenzae by CLSI M7-A7 broth microdilution method
Outline: (§3)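 Recent (2005 to 2008) clinical isolates from U.S. (80%) and non-U.S. (20%) sites. Aerobic MICs were determined by CLSI reference broth microdilution, with quality control strains checked against the published CLSI ranges.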

Moraxella catarrhalis = assay: Antibacterial activity against Moraxella catarrhalis by CLSI M7-A7 broth microdilution method; outline: as §3
Staphylococcus aureus [11] = assay: Antibacterial activity against methicillin-susceptible Staphylococcus aureus by CLSI M7-A7 broth microdilution method; outline: as §2
Staphylococcus aureus [12] = assay: Antibacterial activity against methicillin-resistant Staphylococcus aureus by CLSI M7-A7 broth microdilution method; outline: as §2
Staphylococcus aureus [13] = assay: Antibacterial activity against community-acquired methicillin-resistant Staphylococcus aureus by CLSI M7-A7 broth microdilution method; outline: as §2
[14] = system: Staphylococcus epidermidis; assay: Antibacterial activity against methicillin-susceptible Staphylococcus epidermidis by CLSI M7-A7 broth microdilution method
[15] = system: Staphylococcus epidermidis; assay: Antibacterial activity against methicillin-resistant Staphylococcus epidermidis by CLSI M7-A7 broth microdilution method; outline: as §2

C[C@@H](O)[C@H]1C(=O)N2C(C(=O)O)=C(SCCNC=N)C[C@H]12 [IMIPENEM ANHYDROUS]
1 µg/mL: MIC90 [1] | MIC90 [2] | MIC90 (Prevotella sp.)
< 0.03 µg/mL: MIC50 [3]
0.12 µg/mL: MIC (Bacteroides fragilis) | MIC50 (Bacteroides fragilis) | MIC50 (Clostridium perfringens)
≤ 0.06 µg/mL: MIC50 (Prevotella sp.)
0.25 µg/mL: MIC (Phocaeicola vulgatus) | MIC50 (Phocaeicola vulgatus) | MIC50 (Bacteroides ovatus)
0.06 µg/mL: MIC50 [2] | MIC90 [3]
≤ 0.03 µg/mL: MIC (Parvimonas micra) | MIC50 (Parvimonas micra) | MIC90 (Parvimonas micra) | MIC [3]
0.5 µg/mL: MIC90 (Bacteroides fragilis) | MIC90 (Phocaeicola vulgatus) | MIC50 [1] | MIC90 (Bacteroides ovatus) | MIC90 (Clostridium perfringens)

CC(=O)NC[C@H]1CN(c2ccc(N3CCOCC3)c(F)c2)C(=O)O1 [LINEZOLID]
16 µg/mL: MIC50 (Haemophilus influenzae)
1 µg/mL: MIC50 (Streptococcus pneumoniae [8]) | MIC90 (Streptococcus pneumoniae [8]) | MIC50 (Streptococcus pneumoniae [9]) | MIC90 (Streptococcus pneumoniae [9]) | MIC50 (Streptococcus pneumoniae [10]) | MIC90 (Streptococcus pneumoniae [10]) | MIC50 (Streptococcus pyogenes) | MIC50 [2] | MIC50 (Parvimonas micra) | MIC50 [3] | MIC50 [14] | MIC50 [15]
8 µg/mL: MIC50 (Moraxella catarrhalis) | MIC90 (Moraxella catarrhalis) | MIC90 [1] | MIC50 (Bacteroides ovatus) | MIC90 (Bacteroides ovatus)
2 µg/mL: MIC50 (Enterococcus faecalis [4]) | MIC90 (Enterococcus faecalis [4]) | MIC50 (Enterococcus faecalis [5]) | MIC90 (Enterococcus faecalis [5]) | MIC50 (Enterococcus faecium [6]) | MIC50 (Enterococcus faecium [7]) | MIC90 (Enterococcus faecium [7]) | MIC90 (Streptococcus pyogenes) | MIC50 (Streptococcus agalactiae) | MIC90 (Streptococcus agalactiae) | MIC (Phocaeicola vulgatus) | MIC50 (Phocaeicola vulgatus) | MIC50 (Clostridium perfringens) | MIC90 [2] | MIC90 (Parvimonas micra) | MIC90 [3] | MIC50 (Prevotella sp.) | MIC50 (Staphylococcus aureus [11]) | MIC50 (Staphylococcus aureus [12]) | MIC50 (Staphylococcus aureus [13]) | MIC90 [14] | MIC90 [15]
4 µg/mL: MIC90 (Enterococcus faecium [6]) | MIC (Bacteroides fragilis) | MIC50 (Bacteroides fragilis) | MIC90 (Bacteroides fragilis) | MIC90 (Phocaeicola vulgatus) | MIC [1] | MIC50 [1] | MIC90 (Clostridium perfringens) | MIC90 (Prevotella sp.) | MIC90 (Staphylococcus aureus [11]) | MIC90 (Staphylococcus aureus [12]) | MIC90 (Staphylococcus aureus [13])
32 µg/mL: MIC90 (Haemophilus influenzae)

Cc1ncc([N+](=O)[O-])n1CCO [METRONIDAZOLE]
≤ 0.06 µg/mL: MIC (Parvimonas micra) | MIC50 (Parvimonas micra)
1 µg/mL: MIC90 (Bacteroides fragilis) | MIC50 [1] | MIC90 [1] | MIC50 (Bacteroides ovatus) | MIC90 (Bacteroides ovatus) | MIC50 (Clostridium perfringens) | MIC90 [2] | MIC50 [3] | MIC90 [3]
0.25 µg/mL: MIC50 (Phocaeicola vulgatus) | MIC90 (Phocaeicola vulgatus)
0.12 µg/mL: MIC50 (Bacteroides fragilis)
> 32 µg/mL: MIC90 (Clostridium perfringens) | MIC90 (Parvimonas micra) | MIC90 (Prevotella sp.)
0.5 µg/mL: MIC50 [2] | MIC50 (Prevotella sp.)

Cc1onc(-c2ccccc2)c1C(=O)N[C@@H]1C(=O)N2[C@@H]1SC(C)(C)[C@@H]2C(=O)O [OXACILLIN]
0.25 µg/mL: MIC50 (Staphylococcus aureus [11]) | MIC90 [14]
32 µg/mL: MIC50 (Staphylococcus aureus [12]) | MIC90 (Staphylococcus aureus [12]) | MIC50 (Staphylococcus aureus [13]) | MIC90 (Staphylococcus aureus [13])
0.5 µg/mL: MIC90 (Staphylococcus aureus [11])
> 32 µg/mL: MIC90 [15]
0.12 µg/mL: MIC50 [14]
16 µg/mL: MIC50 [15]

Cn1nnc(-c2ccc(-c3ccc(N4C[C@H](CO)OC4=O)cc3F)cn2)n1 [TEDIZOLID]
1 µg/mL: MIC90 (Enterococcus faecalis [4]) | MIC90 (Enterococcus faecium [6]) | MIC50 (Prevotella sp.)
2 µg/mL: MIC50 (Moraxella catarrhalis) | MIC50 (Phocaeicola vulgatus) | MIC [1] | MIC50 [1] | MIC90 [1] | MIC50 (Bacteroides ovatus) | MIC90 (Clostridium perfringens)
0.5 µg/mL: MIC50 (Enterococcus faecalis [4]) | MIC50 (Enterococcus faecalis [5]) | MIC90 (Enterococcus faecalis [5]) | MIC50 (Enterococcus faecium [6]) | MIC50 (Enterococcus faecium [7]) | MIC90 (Enterococcus faecium [7]) | MIC90 (Streptococcus pyogenes) | MIC90 (Streptococcus agalactiae) | MIC50 (Clostridium perfringens) | MIC90 [2] | MIC90 (Parvimonas micra) | MIC90 [3] | MIC50 (Staphylococcus aureus [11]) | MIC90 (Staphylococcus aureus [11]) | MIC50 (Staphylococcus aureus [12]) | MIC90 (Staphylococcus aureus [12]) | MIC50 (Staphylococcus aureus [13]) | MIC90 (Staphylococcus aureus [13]) | MIC90 [14] | MIC90 [15]
4 µg/mL: MIC90 (Moraxella catarrhalis) | MIC50 (Bacteroides fragilis) | MIC90 (Bacteroides fragilis) | MIC90 (Phocaeicola vulgatus) | MIC90 (Prevotella sp.)
0.25 µg/mL: MIC50 (Streptococcus pneumoniae [8]) | MIC90 (Streptococcus pneumoniae [8]) | MIC50 (Streptococcus pneumoniae [9]) | MIC90 (Streptococcus pneumoniae [9]) | MIC50 (Streptococcus pneumoniae [10]) | MIC90 (Streptococcus pneumoniae [10]) | MIC50 (Streptococcus pyogenes) | MIC50 (Streptococcus agalactiae) | MIC50 [2] | MIC50 (Parvimonas micra) | MIC [3] | MIC50 [3] | MIC50 [14] | MIC50 [15]
8 µg/mL: MIC50 (Haemophilus influenzae) | MIC90 (Bacteroides ovatus)
16 µg/mL: MIC90 (Haemophilus influenzae)

CN[C@H](CC(C)C)C(=O)N[C@H]1C(=O)N[C@@H](CC(N)=O)C(=O)N[C@H]2C(=O)N[C@H]3C(=O)N[C@H](C(=O)N[C@H](C(=O)O)c4cc(O)cc(O)c4-c4cc3ccc4O)[C@H](O)c3ccc(c(Cl)c3)Oc3cc2cc(c3O[C@@H]2O[C@H](CO)[C@@H](O)[C@H](O)[C@H]2O[C@H]2C[C@](C)(N)[C@H](O)[C@H](C)O2)Oc2ccc(cc2Cl)[C@H]1O [VANCOMYCIN]
0.25 µg/mL: MIC50 (Streptococcus pneumoniae [8]) | MIC (Streptococcus pneumoniae [9]) | MIC50 (Streptococcus pneumoniae [9]) | MIC50 (Streptococcus pneumoniae [10])
> 32 µg/mL: MIC50 (Enterococcus faecalis [5]) | MIC90 (Enterococcus faecalis [5]) | MIC50 (Enterococcus faecium [7]) | MIC90 (Enterococcus faecium [7])
0.5 µg/mL: MIC90 (Streptococcus pneumoniae [8]) | MIC90 (Streptococcus pneumoniae [9]) | MIC90 (Streptococcus pneumoniae [10]) | MIC50 (Streptococcus pyogenes) | MIC90 (Streptococcus pyogenes) | MIC50 (Streptococcus agalactiae) | MIC90 (Streptococcus agalactiae)
4 µg/mL: MIC50 (Staphylococcus aureus [13]) | MIC90 (Staphylococcus aureus [13])
1 µg/mL: MIC50 (Enterococcus faecalis [4]) | MIC50 (Enterococcus faecium [6]) | MIC90 (Enterococcus faecium [6]) | MIC50 (Staphylococcus aureus [11]) | MIC90 (Staphylococcus aureus [11]) | MIC50 (Staphylococcus aureus [12]) | MIC90 (Staphylococcus aureus [12])
2 µg/mL: MIC90 (Enterococcus faecalis [4]) | MIC50 [14] | MIC90 [14] | MIC50 [15] | MIC90 [15]
